Calls of active or inactive are those of the source.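 The calls were made as follows, unless noted: active = NADPH fluorescence slope more negative than the mean of all samples by about 3 SD, 99.7% confidence; inactive = the rest.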
Tests used:
[1] = inhibitors of TNFa-induced NFkB p65 translocation, primary screen, imaging, HUVEC, MLSMR starter and 10KST1 sets (AID 438;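 active = inhibition above 20% together with a positive visual image hit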;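 also: compound added about 3h40 before a 20 min TNFalpha stimulation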;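 as to inhibition: signal is the nuclear over cytoplasmic p65 intensity ratio per well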); settings: HUVEC TNFa-induced p65 nuclear translocation; cell count: measured here: nuclei count (cytotoxicity indicator), at 2.08 µM; inhibition: at 2 µM, stronger effect = higher value, 0% TNFa-plus-vehicle, 100% no-TNFa wells
[2] = reduction of polyQ htt aggregates in cells – imaging, exon1htt(103Q)mCFP cells, high-content imaging, primary screen (AID 483;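 active = visual image review flags a hit and inhibition of aggregation exceeds 20%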;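 also: compound exposure lasted 3 days before fixation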;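 as to nuclei count: percent of the per-plate median nuclei count of sample wells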); settings: exon1htt(103Q)mCFP cell line, aggregate imaging, at 2 µM; inhibition of aggregation: stronger effect = higher value; nuclei count: measured here: cell count, toxicity
[3] = endothelial E-selectin expression blockers – imaging, HUVEC, immunofluorescence, MLSMR starter and 10KST1 sets, primary screen (AID 487;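 active = visually confirmed hit in the image check and inhibition above 20%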;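 as to inhibition: signal is fraction of cell area covered by stained E-selectin grains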;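 as to nuclei count: 100% = median nuclei count of all wells on the same plate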); settings: HUVEC TNFalpha-induced E-selectin immunofluorescence imaging, at 2 µM; inhibition: stronger effect = higher value; nuclei count: measured here: cell number, toxicity
[4] = target: Voltage-gated potassium channel subunit beta-2 (Rattus norvegicus) (UniProt P62483); assay: inhibitors of rat Kvbeta2 reductase activity – biochemical, NADPH fluorescence, primary screen (AID 622;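 active = fluorescence slope higher than the sample average by over 3 SD, cut at about -0.22 in these data, passing the limit was not always enough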;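 also: slope of raw intensity against log time taken from 70 to 1610 s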); settings: recombinant KvBeta, 4-cyanobenzaldehyde reduction, at 10 µM, stronger effect = higher value
[5] = target: Voltage-gated potassium channel subunit beta-2 (Rattus norvegicus) (UniProt P62483); assay: enhancers of rat Kvbeta2 NADPH turnover – biochemical, NADPH fluorescence, primary screen (AID 623); settings: Recombinant KvBeta, NADPH fluorescence decrease slope, 10 min; at 10 µM; stronger effect = lower value;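 also: fluorescence intensity change per second fitted from 20 to 320 s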
[6] = target: Muscarinic acetylcholine receptor M4 (Homo sapiens) (UniProt P08173); assay: M4-linked GIRK flux change, two-sided – cell-based, HEK293 M4/GIRK, thallium flux, BTC-AM, M4 allosteric agonist project, primary screen (AID 625;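 active = fluorescence slope after compound addition differing from the mean of all tested samples at 99.7% confidence, mostly higher but some lower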;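 also: thallium influx through GIRK channels coupled to M4 in HEK293 cells with BTC-AM dye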); settings: at 10 µM, actives lie on both sides
Outline: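 Material: M4/GIRK1/GIRK2 stable HEK293 cell line. Medium: pH 7.3 thallium assay buffer. Dosing: single compound concentration, 10 µM final. Schedule: 1 h dye loading, 2 min kinetic read. Measured by: kinetic fluorescence with BTC-AM dye. Read-out: post-addition slope, 15–24 s, of baseline-normalized fluorescence. Benchmarks: carbachol and DMSO controls.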

[7] = blockers of RIG-like receptor reporter activation – cell-based, Sendai virus stimulus, luciferase, 10K MLSCN set, TLR/RLR signaling modifier project, primary screen (AID 602276;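 active = inhibition at or above 50% at 10 µM; inactive = inhibition below 50%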;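 also: firefly luciferase from ISG56 promoter only with Renilla not read in this screen; 0% = Sendai virus plus DMSO and 100% = medium plus DMSO without virus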); settings: HEK293 RL24 IRF3 luciferase reporter, at 10 µM, stronger effect = higher value
[8] = TLR3 IRF3 reporter activation blockers – cell-based, poly I:C stimulus, luciferase, 10K MLSCN set, primary screen (AID 602277;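 active = inhibition of the reporter signal at or above 50%; inactive = inhibition below 50%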); settings: HEK293-TLR3 RL24 IRF3 luciferase reporter, at 10 µM, stronger effect = higher value
[9] = target: Alpha-2C adrenergic receptor (Homo sapiens) (UniProt P18825); assay: compounds altering alpha2C-coupled GIRK flux – cell-based, HEK293 alpha2C/GIRK1/2, thallium flux, primary screen (AID 624;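 active = fluorescence slope after compound addition differing from the mean of all screened samples at 99.7% confidence, in either direction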;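 also: slope of fluorescence ratio to pre-addition baseline per second over 15 to 24 s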); settings: thallium flux BTC fluorescence, at 10 µM, actives lie on both sides
[10] = inhibitors of larval lipid processing in zebrafish, primary screen, whole organism, PED6 fluorescence, gall bladder and intestine (AID 686;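 active = a full or partial loss of lipid-probe fluorescence in the fish gall bladder, intestine or both, judged by eye; inactive = no fluorescence loss, or compound toxic to the fish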;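 also: larvae 5 to 7 days old with five fish per well; signal comes from phospholipase A2 cleavage of quenched PED6 carried via bile; overnight exposure to compound and PED6 before scoring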); settings: Zebrafish larvae PED6 lipid processing, fluorescence scoring; screened at 20 µM (by protocol)
Outline: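 System: live zebrafish larvae aged 5-7 days, whole organism; measure: graded gall bladder and intestinal fluorescence inhibition per well; incubation: overnight exposure; reagent: ingested quenched lipid PED6 at 100 nM; signal: By-eye fluorescence microscopy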

Chain of Voltage-gated potassium channel subunit beta-2 (Rattus norvegicus) (P62483 whole entry, looked up): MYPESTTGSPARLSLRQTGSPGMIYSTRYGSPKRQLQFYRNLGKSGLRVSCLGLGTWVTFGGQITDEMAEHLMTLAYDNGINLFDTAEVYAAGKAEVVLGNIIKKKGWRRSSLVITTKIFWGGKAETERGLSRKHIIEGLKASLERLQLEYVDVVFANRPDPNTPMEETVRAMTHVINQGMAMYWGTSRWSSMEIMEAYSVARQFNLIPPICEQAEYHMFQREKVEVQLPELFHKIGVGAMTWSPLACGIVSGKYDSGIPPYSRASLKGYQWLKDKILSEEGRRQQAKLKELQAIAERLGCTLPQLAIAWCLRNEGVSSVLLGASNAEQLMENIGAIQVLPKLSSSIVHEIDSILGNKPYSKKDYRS
Chain of Muscarinic acetylcholine receptor M4 (Homo sapiens) (P08173 whole entry, looked up): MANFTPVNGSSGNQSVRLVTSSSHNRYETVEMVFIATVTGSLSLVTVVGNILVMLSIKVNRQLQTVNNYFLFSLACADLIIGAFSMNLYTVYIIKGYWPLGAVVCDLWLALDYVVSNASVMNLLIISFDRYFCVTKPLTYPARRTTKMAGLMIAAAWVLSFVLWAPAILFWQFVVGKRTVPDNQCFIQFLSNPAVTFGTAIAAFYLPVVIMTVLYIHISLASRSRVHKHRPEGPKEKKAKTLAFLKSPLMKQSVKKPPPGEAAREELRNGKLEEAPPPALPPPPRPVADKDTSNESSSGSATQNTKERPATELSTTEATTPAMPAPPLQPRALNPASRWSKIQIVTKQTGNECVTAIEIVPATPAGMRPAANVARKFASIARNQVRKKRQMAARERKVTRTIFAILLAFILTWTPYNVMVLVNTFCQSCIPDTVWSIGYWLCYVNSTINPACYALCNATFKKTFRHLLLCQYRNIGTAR
Chain of Alpha-2C adrenergic receptor (Homo sapiens) (P18825 whole entry, looked up): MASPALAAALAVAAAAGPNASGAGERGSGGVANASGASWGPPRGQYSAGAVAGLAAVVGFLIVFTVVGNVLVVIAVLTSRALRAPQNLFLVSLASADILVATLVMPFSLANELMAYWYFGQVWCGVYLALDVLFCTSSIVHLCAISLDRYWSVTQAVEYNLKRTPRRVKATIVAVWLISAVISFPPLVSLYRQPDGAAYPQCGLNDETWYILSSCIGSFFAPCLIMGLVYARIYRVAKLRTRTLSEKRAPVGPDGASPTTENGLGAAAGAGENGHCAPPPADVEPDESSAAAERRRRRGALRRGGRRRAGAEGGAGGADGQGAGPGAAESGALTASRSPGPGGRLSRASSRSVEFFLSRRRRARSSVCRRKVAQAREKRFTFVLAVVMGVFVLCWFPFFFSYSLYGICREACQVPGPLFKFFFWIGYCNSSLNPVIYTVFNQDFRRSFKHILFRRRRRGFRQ

SMILES	cell count [1]	inhibition [1]	inhibition of aggregation [2]	nuclei count [2]	inhibition [3]	nuclei count [3]	fluorescence slope [4]	NADPH fluorescence slope [5]	fluorescence slope [6]	inhibition [7]	inhibition [8]	slope [9]	outcome [10]
CN(Cc1cnn(C)c1)C(=O)c1cc2ccccc2oc1=O	682	13% (inactive)	-9.2% (inactive)	92.1%	40% (inactive)	98.2%	-0.484 (inactive)	-5.1e-05 (inactive)	0.00454 (inactive)	11.1% (inactive)	14% (inactive)	–	–
O=C(Nc1nc(-c2ccccc2)cs1)C1CCCO1 (configuration not stated)	440	9.4% (inactive)	-2.5% (inactive)	102%	–	156%	-0.409 (inactive)	-5.9e-05 (inactive)	–	-12.1% (inactive)	98.1% (active)	0.00563 (inactive)	inactive
Cc1cc(NC(=O)CS(=O)(=O)c2cn(Cc3cccc(F)c3)c3ccccc23)no1	815	-6.6% (inactive)	6.9% (inactive)	116%	-94.1% (inactive)	107%	-0.262 (inactive)	-2.4e-05 (inactive)	0.00574 (inactive)	11.5% (inactive)	0.399% (inactive)	–	–
CCC(=O)Oc1ccc2c(C)cc(=O)oc2c1C	328	3.4% (inactive)	-23.4% (inactive)	98.2%	-42.2% (inactive)	108%	-0.554 (inactive)	-4.5e-05 (inactive)	0.00649 (inactive)	10.7% (inactive)	-2.94% (inactive)	–	–
CCCn1cnc2c(c1=O)c1nc3ccccc3nc1n2Cc1ccccc1OC	499	-7.5% (inactive)	4.9% (inactive)	95%	-68.4% (inactive)	130%	-0.483 (inactive)	-1.8e-05 (inactive)	0.00653 (inactive)	-9.22% (inactive)	101% (active)	–	–
COc1ccc(C(=O)Nc2ccc(S(=O)(=O)Nc3nccnc3OC)cc2)cc1OC	459	8.1% (inactive)	4.1% (inactive)	101%	-126% (inactive)	123%	-0.601 (inactive)	6.9e-06 (inactive)	0.0057 (inactive)	21.5% (inactive)	34.3% (inactive)	–	–
Cc1cc(/N=C/N(C)C)on1	522	1.5% (inactive)	3.5% (inactive)	104%	-19.3% (inactive)	104%	-0.586 (inactive)	-4.7e-05 (inactive)	0.00679 (inactive)	19% (inactive)	16% (inactive)	–	–

— PubChem BioAssay
